What was measured:
Assay type in all cases: functional, cell-based
[1] = test system: SMMC-7721; assay: Antiproliferative activity against human SMMC7721 cells assessed as growth inhibition incubated up to 4 days by MTS assay; conditions: SMMC-7721, 96 h
How it was run: (§1)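 Five human tumour cell lines were assayed by MTS. IC50 is the compound concentration that cuts optical density of treated cells by 50% relative to untreated cells. Mean of three independent determinations.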

[2] = test system: A549; assay: Antiproliferative activity against human A549 cells assessed as growth inhibition incubated up to 4 days by MTS assay; conditions: A549, 96 h; how it was run: as §1
[3] = test system: HL-60; assay: Antiproliferative activity against human HL60 cells assessed as growth inhibition incubated up to 4 days by MTS assay; conditions: HL-60, 96 h; how it was run: as §1
[4] = test system: SW480; assay: Antiproliferative activity against human SW480 cells assessed as growth inhibition incubated up to 4 days by MTS assay; conditions: SW480, 96 h; how it was run: as §1
[5] = test system: MCF7; assay: Antiproliferative activity against human MCF7 cells assessed as growth inhibition incubated up to 4 days by MTS assay; conditions: MCF7, 96 h; how it was run: as §1

Structure (SMILES)	IC50 [1] [µM]	IC50 [2] [µM]	IC50 [3] [µM]	IC50 [4] [µM]	IC50 [5] [µM]
O=C(C[n+]1ccn(C(c2ccccc2)c2cc3ccccc3oc2=O)c1)c1ccc(C(F)(F)F)cc1 (stereo not given)	> 20	> 20	> 20	> 20	> 20
COc1ccc(C(=O)C[n+]2cn(C(c3ccccc3)c3cc4ccccc4oc3=O)c3ccccc32)cc1 (stereo not given)	8.84	> 20	7.13	4.82	1.74
O=c1oc2ccccc2cc1C(c1ccccc1)n1cnc2ccccc21 (stereo not given)	> 20	> 20	> 20	> 20	> 20
COc1ccc(C(=O)C[n+]2c(C)n(C(c3ccccc3)c3cc4ccccc4oc3=O)c3ccccc32)cc1 (stereo not given)	6.92	8.56	3.69	3.43	1.21
Cc1n(C(c2ccccc2)c2cc3ccccc3oc2=O)c2ccccc2[n+]1CC(=O)c1ccc(C(F)(F)F)cc1 (stereo not given)	> 20	> 20	7.72	9.13	8.15
O=C(C[n+]1cn(C(c2ccccc2)c2cc3ccccc3oc2=O)c2ccccc21)c1ccc(C(F)(F)F)cc1 (stereo not given)	6.15	7.07	4.49	1.55	1.29
O=C(C[n+]1cn(C(c2ccccc2)c2cc3ccccc3oc2=O)c2ccccc21)c1ccc2ccccc2c1 (stereo not given)	5.72	9.11	4.13	1.48	1.28
Cc1nc2ccccc2n1C(c1ccccc1)c1cc2ccccc2oc1=O (stereo not given)	> 20	> 20	> 20	> 20	> 20
O=C(C[n+]1cn(C(c2ccccc2)c2cc3ccccc3oc2=O)c2ccccc21)c1ccccc1 (stereo not given)	> 20	> 20	18.6	6.36	5.1
O=C(C[n+]1ccn(C(c2ccccc2)c2cc3ccccc3oc2=O)c1)c1ccc(-c2ccccc2)cc1 (stereo not given)	> 20	> 20	5.28	> 20	12.7
O=C(C[n+]1ccn(C(c2ccccc2)c2cc3ccccc3oc2=O)c1)c1ccc2ccccc2c1 (stereo not given)	> 20	> 20	4.38	8.03	7.27
Cc1n(C(c2ccccc2)c2cc3ccccc3oc2=O)c2ccccc2[n+]1CC(=O)c1ccccc1 (stereo not given)	> 20	> 20	> 20	> 20	> 20
O=C(C[n+]1ccn(C(c2ccccc2)c2cc3ccccc3oc2=O)c1)c1ccccc1 (stereo not given)	> 20	> 20	> 20	> 20	> 20
Cc1n(C(c2ccccc2)c2cc3ccccc3oc2=O)c2ccccc2[n+]1CC(=O)c1ccc(Br)cc1 (stereo not given)	> 20	> 20	> 20	> 20	> 20
O=C(C[n+]1cn(C(c2ccccc2)c2cc3ccccc3oc2=O)c2ccccc21)c1ccc(Br)cc1 (stereo not given)	8.2	11.9	5.95	1.65	1.24
O=c1oc2ccccc2cc1C(c1ccccc1)n1ccnc1 (stereo not given)	> 20	> 20	> 20	> 20	> 20
Cc1cc2ncn(C(c3ccccc3)c3cc4ccccc4oc3=O)c2cc1C (stereo not given)	> 20	> 20	> 20	> 20	> 20
COc1ccc(C(=O)C[n+]2ccn(C(c3ccccc3)c3cc4ccccc4oc3=O)c2)cc1 (stereo not given)	> 20	> 20	> 20	> 20	> 20
O=C(C[n+]1ccn(C(c2ccccc2)c2cc3ccccc3oc2=O)c1)c1ccc(Br)cc1 (stereo not given)	> 20	> 20	> 20	> 20	> 20
